Shown are actives, neighbours in structure and some others; about 2.3% of the full set was active somewhere.
PAX8 inh HTS – inhibitors of PAX8 transcriptional activity in RMG-I cells; RMG-I TPO-luciferase reporter, SteadyGlo, 24 h; inhibition, % at 12.6 µM; hit rate 1.2% among 360,000; AID 652154;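 active = mean replicate inhibition at least 60% with every replicate also reaching 60%; inconclusive = only one of the two criteria is met; inactive = mean below 60% and not all replicates reaching 60%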;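 note: luciferase light reporting Pax8 driven TPO promoter activity; plate controls were median of neutral control wells for no effect and mitoxantrone controls for full effect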
EWS-Fli block – inhibitors of EWS/Fli oncoprotein transcriptional activity; A673 NR0B1-luciferase reporter, viability-normalised; inhibition, % at 12.6 µM; hit rate 0.67% among 350,000; AID 651661;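 active = mean inhibition of at least 50% after viability correction, with every replicate also passing that limit; inconclusive = mean reaches 50% but only one of two replicates passes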;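 note: firefly luciferase signal divided by Alamar Blue viability fluorescence both relative to DMSO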
PGC1a acetyl inh – modulators of PGC1a acetylation; U2OS PGC1a acetylation, AlphaScreen anti-acetyl-lysine; with virally co-expressed GCN5 acetyltransferase; inhibition, % at 15.6 µM; hit rate 0.17% among 350,000;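 active = every replicate shows inhibition of at least 40%; inconclusive = mean inhibition at least 40% but some replicate below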;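 note: 0% = neutral control wells and 100% = positive control wells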
Env fusion inh – HIV envelope-mediated fusion inhibition; HeLa-JRFL Env/CEM21 cell fusion, luciferase; inhibition, % at 12.3 µM; hit rate 1.1% among 360,000; AID 651610;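 active = mean replicate inhibition score of at least 50 and every replicate individually at or above 50; inconclusive = only one of the two criteria met; inactive = mean below 50 and not all replicates reaching 50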;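 note: 0% = plate neutral controls and 100% = maraviroc near 300 nM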
FN deposition inh – fibronectin deposition inhibition. AH1F fibroblasts, Alexa488-fibronectin deposition fluorescence, overnight. inhibition, % at 12.6 µM. hit rate 0.086% among 350,000. AID 743247;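 active = mean inhibition across replicates of 30% or more, regardless of how many single replicates reach that level; inconclusive = mean under 30% yet at least half of replicates reach 30%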;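 note: positive control wells lacked labelled fibronectin entirely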
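Assay system: AH1F fibroblasts / Quantity: 10000 cells per well / Medium: DMEM plus 2% serum, read in PBS / Reagent: labelled fibronectin 24 nM / Dosing: single dose, pinned / Times: 1 h cell attachment, overnight exposure to compound and label / Signal: fluorescence, ex 485 nm, em 525 nm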
CFTR F508del cor – correctors of CFTR F508del function in bronchial epithelial cells; hit rate 0.36% among 350,000; AID 720511; CFBE cells, YFP halide quenching; stimulated with forskolin plus potentiator P3; % fluorescence drop versus neutral controls; activity (quench increase), % at 7.58 µM;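 active = mean added fluorescence quench of at least 8% versus neutral control, with both replicates also reaching 8%; inconclusive = only one of the mean or replicate conditions met; inactive = mean below 8% and not both replicates reaching 8%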;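 note: cells transiently co-express mutant CFTR-F508del with the halide-sensitive YFP; corrector assay measuring rescue of mutant channel to the surface after 24 h compound exposure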
An asterisk follows results filed as active; ! = a repeat was not active; [ ] = dose if it differs, or a comment.

`CN1c2ccc(-c3ccc(C#N)cc3)cc2[C@@H]2[C@@H](CCN2C(=O)NC2CCCCC2)[C@@H]1CO` gave PAX8 inh HTS 88*, EWS-Fli block 1, PGC1a acetyl inh 1, Env fusion inh -8[16.7 µM], FN deposition inh 2 and CFTR F508del cor 5.
`CCOc1ccc(-n2c(-c3ccc(OC)cc3)c[n+]3c2CCCCC3)cc1` gave PAX8 inh HTS 99*, EWS-Fli block 36, Env fusion inh 67* and CFTR F508del cor 4.
`Cc1c(Cl)cccc1NC(=O)Cn1cc(C(F)(F)F)cc(Cl)c1=O` gave PAX8 inh HTS 1, EWS-Fli block -9, Env fusion inh 7 and FN deposition inh 0.
For O=C(c1ccc(F)cc1)N1C[C@@H]2N[C@H](C1)C2c1ccc(-c2ccc(F)cc2)cc1 (stereo partly drawn) the results were PAX8 inh HTS 84*!, EWS-Fli block 0, PGC1a acetyl inh -4, FN deposition inh -3 and CFTR F508del cor -1.
`O=C(Cc1ccc(Cl)cc1)c1c[nH]c(C(=O)NCc2cccnc2)c1` gave PAX8 inh HTS -2, EWS-Fli block 66*, PGC1a acetyl inh -65, Env fusion inh 8 and CFTR F508del cor -2.
COc1ccc(Nc2cc(C)nc(NCc3ccccc3)n2)cc1 was read as PAX8 inh HTS 8, EWS-Fli block 16, PGC1a acetyl inh -8, Env fusion inh 71*, FN deposition inh 12 and CFTR F508del cor 2.
Screening N#C/C(=C/c1ccc(N2CCCCC2)o1)C(=O)Nc1ccc2ccccc2c1 returned PAX8 inh HTS -97, EWS-Fli block -90, Env fusion inh -8, FN deposition inh inactive and CFTR F508del cor 9.6*.
COc1ccc(NC(=O)N(C)C[C@@H]2OCCCC[C@H](C)Oc3ccc(NS(=O)(=O)c4ccc(OC)cc4)cc3C(=O)N([C@H](C)CO)C[C@H]2C)cc1 was read as PAX8 inh HTS 12, EWS-Fli block -9, PGC1a acetyl inh 3, FN deposition inh 2 and CFTR F508del cor 1.
Cc1ccc(S(=O)(=O)N[C@@H]2C=C[C@@H](CC(=O)NCCN3CCCCC3)O[C@H]2CO)cc1 was read as PAX8 inh HTS -1, EWS-Fli block -4, PGC1a acetyl inh -10, Env fusion inh -4[16.7 µM] and CFTR F508del cor 0.
O=C(C[C@@H]1CC[C@H]2[C@@H](COC[C@H](O)CN2S(=O)(=O)c2cccc(Cl)c2)O1)Nc1ccccc1 was read as PAX8 inh HTS 3, EWS-Fli block 6, PGC1a acetyl inh -4, FN deposition inh -4 and CFTR F508del cor -1.
`O=C(O)C[C@@H]1C=C[C@@H](NC(=O)Nc2ccccc2)[C@H](CO)O1` gave PAX8 inh HTS -1, EWS-Fli block 1, PGC1a acetyl inh -5, Env fusion inh 58*[16.7 µM], FN deposition inh 8 and CFTR F508del cor 2.
CCOc1ccc(C(=O)Nc2ccccc2N2CCOCC2)cc1 was read as PGC1a acetyl inh -4.
For Cc1ccc(S(=O)(=O)Nc2nc3ccccc3nc2Nc2cccc(S(=O)(=O)N3CCCC3)c2)cc1 the results were PAX8 inh HTS -4, EWS-Fli block 1, PGC1a acetyl inh -8, Env fusion inh 38, FN deposition inh -14 and CFTR F508del cor -2.

High-throughput results (PubChem)
